Experimental data collected from several papers.
Lines come from different studies, so protocols differ.
Target: Serine/threonine-protein kinase PLK1 (PLK1, Homo sapiens, UniProt P53350)

| Compound | observed | action | technique | tested at | measurement | value |
| --- | --- | --- | --- | --- | --- | --- |
| Nc1ncc(-c2nc(N3CCOCC3)nc(N3CCOCC3)n2)c(C(F)F)n1 | binding |  | competition with immobilised ligand | 10 µM | remaining binding | 66% |
| C#Cc1n[nH]c2c(-c3cn([C@@H](C)c4ccccc4)c(=O)[nH]c3=O)cc(F)cc12 | enzyme activity | inhibitor |  | 0.1 µM | inhibition | 2.9% |
| COc1ncccc1-c1cnn2ccc(N3CCN(C(=O)OC(C)C)CC3)nc12 | binding |  | competition with immobilised ligand | 1 µM | remaining binding | 100% |
| N#CC1(c2ccccn2)CCN(Cc2cc(C(=O)O)c(=O)n3ccccc23)CC1 | cell-free assay |  | competition with immobilised ligand | 1 µM | remaining binding | 70% |
| CC(C)(C)c1cc(C=C(C#N)C#N)cc(Br)c1O | enzyme activity | inhibitor |  | 0.5 µM | remaining activity | 92.3% |
| C#Cc1n[nH]c2c(-c3cn([C@@H](C)c4ccccn4)c(=O)[nH]c3=O)cc(F)cc12 | enzyme activity | inhibitor |  | 0.1 µM | inhibition | 2.9% |
| Cn1cc(-c2cccc(N3CCc4c(sc5c4CC(C)(C)C5)C3=O)c2CO)cc(Nc2ccncn2)c1=O | enzyme activity | inhibitor |  | 1 µM | inhibition | 4% |
| O=c1[nH]c2ccccc2n1C1CCN(Cc2ccc(-c3[nH]c4cc5ncnc5cc4nc3-c3ccccc3)cc2)CC1 | cell-free assay |  |  | 0.5 µM | remaining signal | 109% |
| Cn1cc(-c2cc(F)cc(N3CCn4c(cc5c4CCCC5)C3=O)c2CO)cc(Nc2ccc(N3CCN(C4COC4)CC3)cn2)c1=O | enzyme activity | inhibitor |  | 0.1 µM | inhibition | 11% |
| Cc1nn(C)cc1-c1nc2c(N3CCN(Cc4ccc(Cl)cc4)CC3)c(Cl)cnc2[nH]1 | binding |  | competition with immobilised ligand | 1 µM | remaining binding | 100% |
| Cn1cncc1[C@@](O)(COc1ccc(C#N)cc1-c1ccc(OC(F)(F)F)cc1)c1ccc(C#N)cc1 | cell-free assay |  | competition with immobilised ligand | 1 µM | remaining binding | 83% |
